ChEMBL document CHEMBL2069284, “Synthesis and selective anticancer activity of steroidal glycoconjugates” (Eur J Med Chem, 2012)
One block for each compound: values may come before it.

Legend:
HeLa [1] = test: Antiproliferative activity against human HeLa cells after 24 hrs by crystal violet staining-based method; assay type: functional, cell-based
Procedure, shortened: (§1)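 Cells were cultured in RPMI-1640 with 5% newborn calf serum and benzylpenicillin at 37 °C, 5% CO2, and used in exponential growth. Cells were seeded at 7500/well, grown 24 h, then exposed to a concentration range. Controls received 1% DMSO vehicle. After 24 h, growth was read by crystal violet staining as absorbance at 590 nm, and IC50 was derived.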

Ca-Ski [2] = test: Antiproliferative activity against human CaSki cells after 24 hrs by crystal violet staining-based method; assay type: functional, cell-based; procedure, shortened: as §1
[3] = (§2) Antiproliferative activity against human ViBo cells after 24 hrs by crystal violet staining-based method; assay type: functional, cell-based; procedure, shortened: as §1
ViBo = test: as §2; assay type: functional, cell-based; procedure, shortened: as §1
HeLa [4] = test: Cytotoxicity against human HeLa cells assessed as LDH release at antiproliferative IC50 after 24 hrs; assay type: cell-based
Procedure, shortened: (§3)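 Membrane damage was measured as LDH released into the culture supernatant 24 h after treatment; Triton X-100 lysis served as the total-lysis reference and DMSO as the vehicle control. For HeLa, CaSki and ViBo, 7500 cells/well were seeded and the medium was replaced after 24 h before treatment. Data are mean ± SD of three independent experiments in triplicate, analyzed by ANOVA with Tukey's test.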

Ca-Ski [5] = test: Cytotoxicity against human CaSki cells assessed as LDH release at antiproliferative IC50 after 24 hrs; assay type: cell-based; procedure, shortened: as §3
[6] = Cytotoxicity against human ViBo cells assessed as LDH release at antiproliferative IC50 after 24 hrs; assay type: cell-based; procedure, shortened: as §3
PBMC = test: Antiproliferative activity against PHA-stimulated and CFSE-labeled human PBMC assessed as proliferation of enriched lymphocyte population at antiproliferative IC50 after 72 hrs by flow cytometric analysis (reference value: 90.13%); assay type: cell-based
Procedure, shortened: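 Enriched lymphocytes from a normal blood donor were obtained by removing cells adherent after 1 h at 37 °C, 5% CO2, then resuspended in RPMI-1640 at 1 × 10⁶ cells/mL. Cells were CFSE-labeled for 15 min at room temperature in the dark, PHA-stimulated and/or treated, and plated at 2 × 10⁵ cells/well with five replicates. After 72 h at 37 °C, cells were PBS-washed, fixed in 1% formaldehyde, and analyzed by flow cytometry (≥20,000 events).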

[7] = Cytotoxicity against human lymphocytes assessed as LDH release at antiproliferative IC50 after 24 hrs; assay type: cell-based; details: lymphocyte; procedure, shortened: as §3

IC50 (HeLa [1]): 81 µM
SMILES: CC(=O)N[C@H]1[C@H](O[C@H]2CC[C@@]3(C)C(=CC[C@H]4[C@@H]5C[C@@H]6O[C@]7(CC[C@@H](C)CO7)[C@@H](C)[C@@H]6[C@@]5(C)CC[C@@H]43)C2)O[C@H](CO)[C@@H](O)[C@@H]1O
inhibition (HeLa [1]): Dose-dependent effect
IC50 (Ca-Ski [2]): 80 µM
inhibition (Ca-Ski [2]): Dose-dependent effect
IC50 [3]: 81 µM
inhibition (ViBo): Dose-dependent effect
Activity (HeLa [4]): Non-toxic
Activity (Ca-Ski [5]): Non-toxic
Activity [6]: Non-toxic
Activity (PBMC): 72.58%
Activity [7]: Non-toxic

IC50 (HeLa [1]): 129 µM
SMILES: CC(=O)N[C@H]1[C@H](O[C@H]2CC[C@@]3(C)[C@@H](CC[C@@H]4[C@@H]3CC(=O)[C@]3(C)[C@@H]5[C@H](C[C@@H]43)O[C@]3(CC[C@@H](C)CO3)[C@H]5C)C2)O[C@H](CO)[C@@H](O)[C@@H]1O
inhibition (HeLa [1]): Dose-dependent effect
IC50 (Ca-Ski [2]): 136 µM
inhibition (Ca-Ski [2]): Dose-dependent effect
IC50 [3]: > 142 µM
inhibition (ViBo): Dose-dependent effect
Activity (HeLa [4]): Non-toxic
Activity (Ca-Ski [5]): Non-toxic
Activity [6]: Non-toxic
Activity (PBMC): 75.59%
Activity [7]: Non-toxic

IC50 (HeLa [1]): 41 µM
SMILES: C[C@@H]1CC[C@@]2(OC1)O[C@H]1C[C@H]3[C@@H]4CC=C5C[C@@H](O[C@@H]6O[C@H](CO)[C@@H](O)[C@H](O)[C@H]6N)CC[C@]5(C)[C@H]4CC[C@]3(C)[C@H]1[C@@H]2C.Cl
inhibition (HeLa [1]): Dose-dependent effect
IC50 (Ca-Ski [2]): 41 µM
inhibition (Ca-Ski [2]): Dose-dependent effect
IC50 [3]: 82 µM
inhibition (ViBo): Dose-dependent effect
Activity (HeLa [4]): Non-toxic
Activity (Ca-Ski [5]): Non-toxic
Activity [6]: Non-toxic
Activity (PBMC): 78.76%
Activity [7]: Non-toxic
